Results published in ChEMBL document CHEMBL3992509, “Discovery of a Highly Potent, Selective, and Metabolically Stable Inhibitor of Receptor-Interacting Protein 1 (RIP1) for the Treatment of Systemic Inflammatory Response Syndrome” (J Med Chem, 2017).
The source made the active and inactive calls. The rule behind the calls is not given here.

Legend:
Brain = experiment: Drug uptake in C57BL/6J mouse brain at 20 mg/kg, iv after 2 hrs by LC-MS/MS analysis; assay type: ADME, organism-based; conditions: in vivo
[1] = Intrinsic clearance in human liver microsomes assessed per mg protein in presence of NADPH by LC-MS/MS analysis; assay type: ADME, microsome; conditions: read-out: CLH
[2] = Half life in mouse liver microsomes in presence of NADPH by LC-MS/MS analysis; assay type: ADME, microsome
[3] = Intrinsic clearance in mouse liver microsomes assessed per mg protein in presence of NADPH by LC-MS/MS analysis; assay type: ADME, microsome; conditions: read-out: CLH
[4] = molecular target: Receptor-interacting serine/threonine-protein kinase 3 (Homo sapiens) (UniProt Q9Y572); experiment: Inhibition of TNFalpha/z-VAD-FMK-induced RIP3 phosphorylation at Ser-227 residue in human HT-29 cells by Western blot method; assay type: cell-based
[5] = Half life in C57BL/6J mouse at 2 mg/kg, iv by LC-MS/MS analysis; assay type: ADME, organism-based; conditions: in vivo
Outline: (§1)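 C57BL/6 mice (n = 3) dosed IV, IP or PO; blood sampled by eye puncture at various time points; plasma levels by LC-MS/MS; parameters from individual animal data by non-compartmental analysis.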

[6] = Oral bioavailability in C57BL/6J mouse at 10 mg/kg by LC-MS/MS analysis; assay type: ADME, organism-based; conditions: in vivo; outline: as §1
Mus musculus [7] = experiment: Protection against TNFalpha-induced mortality in C57BL/6J mouse assessed as survival rate at 6 mg/kg, ip administered as single dose 17 mins before TNFalpha injection measured every 30 mins up to 60 hrs post TNFalpha injection (reference value: 50%); assay type: functional
Mus musculus [8] = experiment: Protection against TNFalpha-induced mortality in ip dosed C57BL/6J mouse assessed as increase in survival rate pretreated for 17 mins followed by TNFalpha injection and subsequent compound treatment once in every 12 hrs measured every 30 mins up to 60 hrs post TNFalpha injection during compound dosing; assay type: functional, organism-based
Outline: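 C57BL/6 mice, 6-8 weeks, ~20 g, randomized (n = 6~10). Given 5.5 μg mTNFα (~0.25 mg/kg) IV in endotoxin-free PBS, 0.2 mL. Compound IP 17 min before TNFα: either once at 6 mg/kg or […], 1, 3 mg/kg then every 12 h; vehicle controls. Survival checked every 30 min to 60 h.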

Mus musculus [9] = experiment: Protection against TNFalpha-induced multiorgan damage in C57BL/6J mouse assessed as inhibition of TNFalpha-induced increase in IL-6 level at 0.3 to 3 mg/kg, ip pretreated for 17 mins followed by TNFalpha injection and subsequent compound treatment once in every 12 hrs measured after 12 hrs; assay type: functional, organism-based
Outline: (§2)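 C57BL/6 mice given 4 μg mTNFα (~0.18 mg/kg) IV. Compound 0.3, 1, 3 mg/kg IP 17 min before and then every 12 h; vehicle controls. Blood taken 12 h and 24 h after TNFα. Assays: IL-6 and IL-1β; serum LDH, CK, AST, creatinine, BUN, amylase.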

Mus musculus [10] = experiment: (§3) Protection against TNFalpha-induced spleen damage in C57BL/6J mouse assessed as reduction in immune cell infiltration at 0.3 to 3 mg/kg, ip pretreated for 17 mins followed by TNFalpha injection and subsequent compound treatment once in every 12 hrs measured 24 hrs post TNFalpha injection by hematoxylin and eosin staining based assay; assay type: functional, organism-based
Outline: (§4)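 Mice given mTNFα IV; compound 0.3, 1, 3 mg/kg IP 17 min before and every 12 h. Killed 24 h post-TNFα. Organs fixed 24 h in 10% neutral buffered formalin, paraffin-embedded, 5-μm sections, H&E stained; ×200, at least three mice each.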

Mus musculus [11] = experiment: Protection against TNFalpha-induced multiorgan damage in C57BL/6J mouse assessed as serum LDH level at 0.3 to 3 mg/kg, ip pretreated for 17 mins followed by TNFalpha injection and subsequent compound treatment once in every 12 hrs measured 24 hrs post TNFalpha injection; assay type: functional, organism-based; outline: as §2
Mus musculus [12] = experiment: Protection against TNFalpha-induced multiorgan damage in C57BL/6J mouse assessed as serum amylase level at 0.3 to 3 mg/kg, ip pretreated for 17 mins followed by TNFalpha injection and subsequent compound treatment once in every 12 hrs measured 24 hrs post TNFalpha injection; assay type: functional, organism-based; outline: as §2
Mus musculus [13] = experiment: Protection against TNFalpha-induced multiorgan damage in C57BL/6J mouse assessed as serum CK-MB level at 0.3 to 3 mg/kg, ip pretreated for 17 mins followed by TNFalpha injection and subsequent compound treatment once in every 12 hrs measured 24 hrs post TNFalpha injection; assay type: functional, organism-based; outline: as §2
Mus musculus [14] = experiment: Protection against TNFalpha-induced multiorgan damage in C57BL/6J mouse assessed as serum AST level at 0.3 to 3 mg/kg, ip pretreated for 17 mins followed by TNFalpha injection and subsequent compound treatment once in every 12 hrs measured 24 hrs post TNFalpha injection; assay type: functional, organism-based; outline: as §2
Mus musculus [15] = experiment: Protection against TNFalpha-induced multiorgan damage in C57BL/6J mouse assessed as serum creatinine level at 0.3 to 3 mg/kg, ip pretreated for 17 mins followed by TNFalpha injection and subsequent compound treatment once in every 12 hrs measured 24 hrs post TNFalpha injection; assay type: functional, organism-based; outline: as §2
Mus musculus [16] = experiment: as §3, with “macrophages” for “immune cell”; assay type: functional, organism-based; outline: as §4
Mus musculus [17] = experiment: as §3, with “thymus” for “spleen”, “macrophages” for “immune cell”; assay type: functional, organism-based; outline: as §4
Mus musculus [18] = experiment: Protection against TNFalpha-induced myocardium damage in C57BL/6J mouse at 0.3 to 3 mg/kg, ip pretreated for 17 mins followed by TNFalpha injection and subsequent compound treatment once in every 12 hrs measured 24 hrs post TNFalpha injection by hematoxylin and eosin staining based assay; assay type: functional, organism-based; outline: as §4
Mus musculus [19] = experiment: Protection against TNFalpha-induced kidney damage in C57BL/6J mouse at 0.3 to 3 mg/kg, ip pretreated for 17 mins followed by TNFalpha injection and subsequent compound treatment once in every 12 hrs measured 24 hrs post TNFalpha injection by hematoxylin and eosin staining based assay; assay type: functional, organism-based; outline: as §4
Cytochrome P450 2C19 = Cytochrome P450 2C19 (Homo sapiens, UniProt P33261); experiment: Inhibition of CYP2C19 (unknown origin); assay type: ADME
Cytochrome P450 3A4 = Cytochrome P450 3A4 (Homo sapiens, UniProt P08684); experiment: Inhibition of CYP3A4 (unknown origin); assay type: ADME
[20] = Apparent permeability from apical to basolateral side in MDCK cells harboring MDR1; assay type: ADME, cell-based, Canis lupus familiaris; conditions: dog
Outline: (§5)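 Permeability measured in MDCK-MDR1 cell monolayers in both directions, apical-to-basolateral and basolateral-to-apical; efflux ratio derived from the two Papp values.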

[21] = Apparent permeability from basolateral to apical side in MDCK cells harboring MDR1; assay type: ADME, cell-based, Canis lupus familiaris; conditions: dog; outline: as §5
[22] = Efflux ratio of apparent permeability in MDCK cells harboring MDR1; assay type: ADME, cell-based, Canis lupus familiaris; conditions: dog
[23] = molecular target: Voltage-gated inwardly rectifying potassium channel KCNH2 (Homo sapiens, UniProt Q12809); experiment: Inhibition of human ERG at 30 uM by manual patch clamp method
Outline: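 Manual patch clamp on hERG channel, tested up to 30 μM.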

[24] = molecular target: Receptor-interacting serine/threonine-protein kinase 3 (Homo sapiens) (UniProt Q9Y572); experiment: Inhibition of full length recombinant human N-terminal GST-tagged RIP3 expressed in baculovirus infected sf9 cells at 10 uM using MBP as substrate preincubated for 15 mins followed by MBP/ATP mixture addition measured after 90 mins by ADP-Glo kinase assay

Receptor-interacting serine/threonine-protein kinase 3 (Homo sapiens), sequence (Q9Y572 whole entry, looked up): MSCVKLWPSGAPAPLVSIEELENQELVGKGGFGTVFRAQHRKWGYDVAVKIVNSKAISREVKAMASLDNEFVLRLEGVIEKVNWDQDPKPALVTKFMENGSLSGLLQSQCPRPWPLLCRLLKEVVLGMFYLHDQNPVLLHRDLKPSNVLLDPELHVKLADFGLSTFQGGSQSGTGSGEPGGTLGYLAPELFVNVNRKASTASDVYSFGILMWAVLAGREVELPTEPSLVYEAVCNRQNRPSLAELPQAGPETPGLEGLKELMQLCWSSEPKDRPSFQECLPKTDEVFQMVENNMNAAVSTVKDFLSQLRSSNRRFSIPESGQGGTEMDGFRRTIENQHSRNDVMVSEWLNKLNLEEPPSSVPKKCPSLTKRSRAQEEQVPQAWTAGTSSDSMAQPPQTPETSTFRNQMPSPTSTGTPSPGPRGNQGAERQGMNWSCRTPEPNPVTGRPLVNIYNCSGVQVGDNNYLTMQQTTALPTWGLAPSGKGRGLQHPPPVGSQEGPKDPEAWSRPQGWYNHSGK
Voltage-gated inwardly rectifying potassium channel KCNH2, sequence (Q12809 whole entry): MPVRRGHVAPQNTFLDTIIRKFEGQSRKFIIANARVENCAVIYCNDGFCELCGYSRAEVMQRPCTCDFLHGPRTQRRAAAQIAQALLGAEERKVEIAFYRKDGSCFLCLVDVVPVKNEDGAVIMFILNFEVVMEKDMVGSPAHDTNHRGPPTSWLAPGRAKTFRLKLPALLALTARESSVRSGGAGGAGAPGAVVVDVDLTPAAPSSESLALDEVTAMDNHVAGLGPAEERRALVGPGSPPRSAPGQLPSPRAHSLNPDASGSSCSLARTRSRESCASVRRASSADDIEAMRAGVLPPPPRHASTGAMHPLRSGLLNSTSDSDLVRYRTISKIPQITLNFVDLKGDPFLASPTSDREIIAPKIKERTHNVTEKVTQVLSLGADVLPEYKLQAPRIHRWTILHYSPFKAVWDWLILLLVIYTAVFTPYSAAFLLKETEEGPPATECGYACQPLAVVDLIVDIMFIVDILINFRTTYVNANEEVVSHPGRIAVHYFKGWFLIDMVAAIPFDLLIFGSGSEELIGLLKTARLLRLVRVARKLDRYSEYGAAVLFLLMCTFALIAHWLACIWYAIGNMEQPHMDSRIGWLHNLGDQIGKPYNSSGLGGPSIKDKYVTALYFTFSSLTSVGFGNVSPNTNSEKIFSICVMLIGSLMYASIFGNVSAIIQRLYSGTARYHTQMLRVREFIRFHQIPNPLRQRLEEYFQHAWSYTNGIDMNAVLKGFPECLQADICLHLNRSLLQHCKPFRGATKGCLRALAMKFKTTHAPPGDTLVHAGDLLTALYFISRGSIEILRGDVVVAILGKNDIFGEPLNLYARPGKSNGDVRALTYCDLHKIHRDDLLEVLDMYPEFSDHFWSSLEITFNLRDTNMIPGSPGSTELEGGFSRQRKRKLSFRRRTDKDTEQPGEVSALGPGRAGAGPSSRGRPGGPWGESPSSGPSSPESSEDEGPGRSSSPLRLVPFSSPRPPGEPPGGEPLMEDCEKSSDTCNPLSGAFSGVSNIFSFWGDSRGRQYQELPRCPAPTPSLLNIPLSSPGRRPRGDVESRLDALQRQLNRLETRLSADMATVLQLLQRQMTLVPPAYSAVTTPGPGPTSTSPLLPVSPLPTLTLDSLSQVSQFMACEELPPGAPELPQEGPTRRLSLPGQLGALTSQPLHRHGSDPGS
Cytochrome P450 2C19, sequence (P33261 whole entry): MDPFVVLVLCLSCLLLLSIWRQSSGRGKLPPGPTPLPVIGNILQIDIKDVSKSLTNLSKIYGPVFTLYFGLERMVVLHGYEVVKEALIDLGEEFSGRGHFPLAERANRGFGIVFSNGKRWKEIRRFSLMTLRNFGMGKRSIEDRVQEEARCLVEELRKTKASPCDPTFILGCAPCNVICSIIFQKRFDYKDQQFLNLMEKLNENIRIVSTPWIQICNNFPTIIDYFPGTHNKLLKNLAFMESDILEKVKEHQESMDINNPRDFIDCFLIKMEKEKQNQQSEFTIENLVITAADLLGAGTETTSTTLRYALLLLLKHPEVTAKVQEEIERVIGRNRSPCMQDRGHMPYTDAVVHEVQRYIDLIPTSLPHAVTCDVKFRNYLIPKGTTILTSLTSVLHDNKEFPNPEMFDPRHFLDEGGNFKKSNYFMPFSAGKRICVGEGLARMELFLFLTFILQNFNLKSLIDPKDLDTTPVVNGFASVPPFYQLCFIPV
Cytochrome P450 3A4, sequence (P08684 whole entry): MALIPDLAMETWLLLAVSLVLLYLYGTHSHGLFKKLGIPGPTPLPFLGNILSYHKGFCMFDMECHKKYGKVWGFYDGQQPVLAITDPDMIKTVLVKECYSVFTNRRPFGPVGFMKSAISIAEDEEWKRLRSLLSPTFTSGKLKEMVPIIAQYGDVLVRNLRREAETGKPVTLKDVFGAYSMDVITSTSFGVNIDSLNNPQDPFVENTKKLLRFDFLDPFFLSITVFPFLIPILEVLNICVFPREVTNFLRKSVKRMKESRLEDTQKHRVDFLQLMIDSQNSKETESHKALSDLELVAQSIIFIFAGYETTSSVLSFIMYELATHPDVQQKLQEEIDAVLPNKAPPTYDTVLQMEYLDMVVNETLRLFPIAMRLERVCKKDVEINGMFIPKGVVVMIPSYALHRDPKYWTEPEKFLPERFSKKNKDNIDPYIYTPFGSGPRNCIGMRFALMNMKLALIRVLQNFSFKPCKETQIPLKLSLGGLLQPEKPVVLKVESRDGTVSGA

SMILES: CCC(C)(C)C(=O)N(O)Cc1ccccc1
- Drug uptake (Brain): Active
- microsomal CLint [1]: 5.4 µL/min/mg
- half-life [2]: 0.592 h
- microsomal CLint [3]: 19.5 µL/min/mg
- inhibition [4]: Active
- half-life [5]: 3.1 h
- bioavailability [6]: 22%
- survival at 6 mg/kg (Mus musculus [7]): 100%
- Activity (Mus musculus [8]): Dose-dependent effect
- inhibition (Mus musculus [9]): Active
- Activity (Mus musculus [10]): Active
- Activity (Mus musculus [11]): Active
- Activity (Mus musculus [12]): Active
- Activity (Mus musculus [13]): Active
- Activity (Mus musculus [14]): Active
- Activity (Mus musculus [15]): Active
- Activity (Mus musculus [16]): Active
- Activity (Mus musculus [17]): Active
- Activity (Mus musculus [18]): Active
- Activity (Mus musculus [19]): Active
- IC50 (Cytochrome P450 2C19): > 50 µM
- IC50 (Cytochrome P450 3A4): > 3.5 µM
- Papp A→B [20]: > 30 ×10⁻⁶ cm/s
- Papp B→A [21]: > 30 ×10⁻⁶ cm/s
- efflux ratio [22]: 0.87
- inhibition (INH) [23]: Not Active
- inhibition [24]: inactive
